GalR3 antag – blocks the human galanin receptor 3; O60755; HEK293 GalR3-CNG cAMP membrane potential fluorescence; galR3 body fused to GalR1 C-terminus; inhibition, % at 3 µM; actives 0.44% (n = 360,000); AID 651719;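 active = inhibition above the screen-wide average plus 3 SD, cut at about 13% in these data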;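 also: forskolin and galanin both at EC90 stimulate the cells; cAMP rise reported by CNG channel membrane potential dye signal; 0% = forskolin plus galanin with DMSO and 100% = forskolin alone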
NR2E3 ag-1 – NR2E3 (human) agonism; actives 0.12% (n = 320,000); Q9Y5X4; GST-NR2E3/biotin-RetCOR TR-FRET, 1536-well; inhibition of corepressor binding, % at 4.78 µM;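 active = percent inhibition above the cutoff of mean plus 3 SD of all tested compounds, set per screening campaign, cut at about 20% in these data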;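 also: 0% = DMSO wells and 100% = biotin wells as full block of FRET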
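Test system: GST-NR2E3 and biotin-RetCOR proteins | Quantity: 1.35 nM GST-tagged NR2E3 final | Medium: Tris pH 7.5 | Also added: 7 nM biotin-RetCOR | Dosing: Compound at 4.8 µM, single dose | Timing: 5 h at 4 °C | Detection: Time-resolved FRET | Read-out basis: Percent inhibition | Benchmarks: Biotin wells as high control, 0.6% DMSO wells as low control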
COUP-TFII inh – blocks human COUP-TFII nuclear receptor; P24468; HEK293T NGFI-A luciferase reporter, luminescence; inhibition, % at 8.6 µM; actives 0.7% (n = 370,000); AID 686940;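 active = inhibition above a per-plate cutoff, mean inhibition of test wells between control levels plus 3 SD, cut at about 38% in these data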;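 also: cells cotransfected with COUP-TFII expression vector driving the NGFI-A reporter; 0% = median of COUP-TF2 test wells and 100% = reporter-only cells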
CHT PAM – allosteric activators of human choline transporter CHT | AID 488977 | B-score at 10 µM | CHT-expressing cells, membrane potential dye, choline EC20; hits give high values; LV-AA mutant CHT in HEK293 cells | actives 0.49% (n = 310,000);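 active = initial fluorescence not abnormally high and integrated response B-score, plate-corrected, over 3 SD above library mean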
NR2E3 ag-2 – human photoreceptor-specific nuclear receptor agonism | Q9Y5X4 | CHO-S Gal4-NCOR/VP16-NR2E3 two-hybrid, luciferase | inhibition of corepressor binding, % at 3.98 µM | actives 0.35% (n = 360,000);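 active = inhibition above the mean of all tested compounds plus 3 SD, cut at about 70% in these data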;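 also: 0% = DMSO with NR2E3 transfected cells and 100% = cells lacking NR2E3 construct; higher means lower luciferase signal from less NR2E3 corepressor binding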
CHT block – inhibits the human high affinity choline transporter; Q9GZV3; actives 0.86% (n = 310,000); CHT-expressing cells, membrane potential dye, choline response; hits give low values; AID 488975; B-score at 10 µM;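 active = B-score over 3 SD under the library average, and starting fluorescence ratio not unusually high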;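 also: choline stimulus applied at its EC90 after an EC20 pre-addition; B-score computed on integrated fluorescence ratio after choline addition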
CHT activ conf – human CHT activation, confirmatory screen | activation, % at 10 µM | CHT-expressing cells, membrane potential dye fluorescence (FDSS); % of choline EC20–EC90 response window; HEK293 expressing CHT LV-AA mutant; choline added at its EC20 | actives 91% (n = 2,500) | shares compounds with CHT PAM;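 active = primary screen active, with duplicate mean activation above negative control mean plus 3 SD, cut at about 11% in these data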
HEK293 MP dye – activity in parental HEK293 cells lacking CHT; shares compounds with CHT PAM; membrane potential dye fluorescence (FDSS); measured after EC20 choline addition; AID 623908; ratio readout change at 10 µM, hits read low; actives 62% (n = 2,500);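 active = duplicate-averaged ratio beyond 3 SD from buffer wells, up or down, though filed actives are nearly all decreases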
The depositor's hits bear a star; i = inactive; nt = not tested or not shown. An excerpt weighted towards active compounds, which were near 2.3% of everything screened.

SMILES	GalR3 antag	NR2E3 ag-1	COUP-TFII inh	CHT PAM	NR2E3 ag-2	CHT block	CHT activ conf	HEK293 MP dye
NC(N)=Nc1nc(-c2ccccc2)c2cc(F)ccc2n1	0	3	14	i	-11	i	29*	-48*
Cc1cc(=O)n2c3ccccc3n(CC(O)CN3CCCCC3)c2c1C#N (stereo not given)	-9	-2	-18	7.3*	16	i	27*	-44*
Cc1ccc(-c2nc3c(Cl)cc(C(F)(F)F)cn3c2Cc2ccccc2C(F)(F)F)cc1	-5	nt	-13	nt	-10	nt	nt	nt
Cn1c(=O)n(C)c2cc([N+](=O)[O-])c(N3CCN(C(=O)c4cccc(F)c4)CC3)cc21	6	-3	-9	i	-4	i	26*	-39*
C=C(C)CSc1nc2sc3c(c2c(=O)n1C1CCCCC1)CCN(C)C3	-2	-1	-6	6.8*	8	i	39*	-48*
Cc1ccc(S(=O)(=O)CC(O)COc2ccc(F)cc2Cl)c(C)c1 (stereo not given)	-7	0	21	i	-14	i	nt	nt
O=C1CN(C(=O)c2c(F)cccc2F)C(c2ccccc2)c2cc(Br)ccc2N1 (stereo not given)	-8	-3	0	i	-24	i	14*	i
Cc1nn(-c2ccccc2)c2c1C(c1ccncc1)C(C#N)=C(N)O2 (stereo not given)	0	-2	-5	i	-24	i	nt	nt
C=CCN1[C@H](CO)[C@H](c2ccc(Br)cc2)[C@@H]1C#N	nt	nt	-3	nt	nt	nt	nt	nt
COc1ccc(Cn2cc(CN3[C@@H](CC(C)C)COc4ccc(Cl)cc4S3(=O)=O)nn2)cc1	nt	nt	3	nt	nt	nt	nt	nt
Cc1ccc(NC(=O)C2CCCN(c3nnc(-n4cccc4)s3)C2)c(C)c1 (stereo not given)	nt	nt	0	nt	nt	nt	nt	nt
CCOC(=O)c1ccc(NC(=O)Nc2ccon2)cc1	2	4	-85	i	-41	i	30*	i
CCn1cc(CN(C)C(=O)CSc2nc(-c3ccco3)cc(C(F)(F)F)n2)c(C)n1	-1	2	3	i	-20	i	nt	nt
COc1cccc2cc(C(=O)OC3CCN(C)CC3)c(=O)oc12	1	0	5	6.7*	-35	i	43*	-38*
CC(C)(C)c1ccc(NC(=O)N2CCCN(c3c(Cl)cncc3Cl)CC2)cc1	0	6	5	i	7	i	12*	i
Cc1cc(N2CCN(C)CC2)nc(N2CCOCC2)n1	3	4	6	8.4*	1	i	45*	-91*
O=C(NCC(c1ccco1)N1CCc2ccccc2C1)c1cccc(F)c1 (stereo not given)	0	2	-4	i	0	i	11*	i
CCOc1ccccc1NC(=O)CSc1nnc(-c2ccco2)o1	-9	1	9	16*	-35	i	7	i
O=C(c1ccco1)N1CCN(c2nc3ccccc3c(=O)n2-c2ccccc2)CC1	-5	3	2	i	-33	i	nt	nt
O=C(Nc1ccc(Cl)cc1)Nc1ccccc1NS(=O)(=O)c1cccs1	-6	3	-8	i	-11	i	nt	nt
Cc1cc(N2CCN(S(=O)(=O)c3ccccc3)CC2)c2ccccc2n1	-9	-2	-16	10*	14	i	53*	-73*
Cc1sc(NC(=O)c2ccccc2)c(C(=O)NCCN(C)C)c1C	-5	0	-24	i	17	i	37*	-57*
CN(C)Cc1ccc(-c2nc3cccc4c3n2CCNC4=O)cc1	0	2	24	i	12	i	51*	-38*

Screening results (PubChem)
